Results collected from several papers.
Lines come from different studies, so protocols differ.
Target: Phosphatidylinositol 5-phosphate 4-kinase type-2 beta (PIP4K2B, Homo sapiens, UniProt P78356)
Sequence (P78356 1-416, as in one of the studies): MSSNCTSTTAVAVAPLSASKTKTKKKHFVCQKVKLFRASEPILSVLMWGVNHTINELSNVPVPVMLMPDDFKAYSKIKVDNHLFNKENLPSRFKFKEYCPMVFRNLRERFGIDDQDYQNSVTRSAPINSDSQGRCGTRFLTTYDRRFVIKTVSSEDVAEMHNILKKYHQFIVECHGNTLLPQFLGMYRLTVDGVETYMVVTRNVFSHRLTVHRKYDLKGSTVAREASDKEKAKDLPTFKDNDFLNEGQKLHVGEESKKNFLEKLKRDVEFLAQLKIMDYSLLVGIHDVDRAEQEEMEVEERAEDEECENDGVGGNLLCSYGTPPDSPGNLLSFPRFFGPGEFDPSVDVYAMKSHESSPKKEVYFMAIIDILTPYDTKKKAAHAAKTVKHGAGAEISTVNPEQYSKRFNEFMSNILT

O=C(N[C@H]1CCCCC/C=C\C2C[C@@]2(C(=O)O)NC(=O)[C@@H]2C[C@@H](Oc3ccncc3)CN2C1=O)OC1CCCC1 (some centres unmarked) has a remaining binding of 100% (binding; competition with immobilised ligand; 1 µM).
With CCN1CCN(Cc2ccc(C(=O)Nc3ccc(C)c(Oc4ccc5c(c4)CC(=O)N5)c3)cc2C(F)(F)F)CC1 the remaining binding was 100% (binding; competition with immobilised ligand; 1 µM).
COc1ccnn2ncc(-c3ccnc(N(C)C)n3)c12 has a remaining binding of 100% (binding; 1 µM).
The remaining binding of O=C(Nc1c[nH]nc1C(=O)NC1CCNCC1)c1cc(F)cc(F)c1 is reported as 88% (binding; competition with immobilised ligand; 1 µM).
For NS(=O)(=O)c1cc(NC(=O)Cc2ccccc2)ccc1Oc1cccc(Cl)c1, the remaining binding was 89% (cell-free assay; competition with immobilised ligand; 1 µM).
The remaining binding of c1cncc(-c2cccc(Nc3nccc(NC4CCCCC4)n3)c2)c1 is reported as 27% (binding; competition with immobilised ligand; 10 µM).
With Cc1c(NC(=O)c2cc(C(N)=O)nc3cc(F)ccc23)c(C(F)(F)F)nn1Cc1ccc(C(C)(C)C)cc1 the remaining binding was 91% (cell-free assay; competition with immobilised ligand; 1 µM).
The remaining binding of N[C@H]1CCN(c2nccc(-c3cnn4ncccc34)n2)C1 is reported as 100% (binding; 1 µM).
COc1cnc(Nc2cccc(S(N)(=O)=O)c2)nc1N1CCN(c2ccccc2)C(=O)C1 has a remaining binding of 100% (binding; competition with immobilised ligand; 1 µM).
COc1ccc2c(c1)O[C@H](c1ccc(OC)c(OC)c1)C[C@@H]2NC(=O)C1(c2ccc3c(c2)OC(F)(F)O3)CC1 has a remaining binding of 80% (cell-free assay; competition with immobilised ligand; 1 µM).
The remaining binding of Cc1nc(NC(=O)N2CCC[C@H]2C(N)=O)sc1-c1ccnc(C(C)(C)C(F)(F)F)c1 is reported as 100% (binding; competition with immobilised ligand; 10 µM).
With O=C(NCCCN1CCOCC1)c1ccc(Nc2nccc(-c3cc4ccccc4s3)n2)cc1 the remaining binding was 11% (binding; competition with immobilised ligand; 1 µM).
The remaining binding of CN(c1nccc(-c2cnn3ncccc23)n1)C1CC1 is reported as 65% (binding; 1 µM).
Cc1cc(C)c(-n2ccn3nc(-c4cccnc4)cc23)cc1NC(=O)c1cc(C#N)cc(S(F)(F)(F)(F)F)c1 has a remaining binding of 52.2% (cell-free assay; competition with immobilised ligand; 0.1 µM).
For FC(F)(F)Oc1cccc(-c2cnc3ccc(-c4ccncc4)nn23)c1, the remaining binding was 100% (cell-free assay; competition with immobilised ligand; 5 µM).
The remaining binding of CC1CCCN1c1nccc(-c2cnn3ncccc23)n1 (centres unmarked) is reported as 100% (binding; 1 µM).
The remaining binding of O=C(c1ccc(Nc2ncc(Cl)c(-c3cc4ccccc4s3)n2)cc1)N1CCC(N2CCCC2)CC1 is reported as 7.1% (binding; competition with immobilised ligand; 1 µM).
With C[C@H](c1ccnc(Nc2nc3ccc(-c4cc(N(C)C)ncn4)cc3[nH]2)c1)N1CCN(C(=O)CC(F)(F)F)CC1 the remaining binding was 75% (cell-free assay; competition with immobilised ligand; 0.1 µM).
COc1ncc2cc3ccccc3nc2c1C#N has a remaining binding of 100% (cell-free assay; competition with immobilised ligand; 5 µM).
For C[C@@H]1CCN(c2nccc(-c3cnn4ncccc34)n2)C1, the remaining binding was 100% (binding; 1 µM).
With Cc1nc(N2CC[C@@H](O)C2)ncc1-c1cc(C(F)(F)F)cc2[nH]ncc12 the remaining binding was 100% (cell-free assay; competition with immobilised ligand; 1 µM).
For O=C(c1ccc(Nc2nccc(-c3cc4ccccc4s3)n2)cc1)N1CCC(N2CCCC2)CC1, the remaining binding was 11% (binding; competition with immobilised ligand; 1 µM).
CN(C)c1ncc(F)c(-c2cnn3ncccc23)n1 gave a remaining binding of 100% (binding; 1 µM).
